# Measured values reported in PMC12086819 (RSC Advances, 2025).
# Entries after “also recorded” stand apart in the source; their conditions may differ. Like-named read-outs stand apart in the source and are kept apart here.
# Key:
# NIH-3T3 cells = experiment: MTT cytotoxicity assay in non-cancerous NIH-3T3 cells; type: cell-based, mouse; conditions: for IC50: Mus musculus; for cytotoxic effect on non-cancerous NIH-3T3 cells (in words): NIH-3T3 mouse embryonic fibroblast, treatment up to 48 h
# Outline: (§1)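 Cells (A549 or NIH-3T3) were seeded at 5 × 10^3 per well and grown 24 h at 37 °C, 5% CO2, then given increasing concentrations for 24 h and 48 h. DMSO/medium served as negative control and cisplatin as standard. MTT (5 mg mL−1 stock) was added for 4 h at 37 °C, formazan was dissolved in DMSO, and A595 was read. Triplicate means were used; IC50 came from dose–response inhibition curves.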
# A549 cells [1] = experiment: AO/EB and Hoechst 33258 staining assay; type: cell-based, human; conditions: A549 cells treated at respective IC50 concentration, 24 h and 48 h
# Outline: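 A549 cells were seeded at 5 × 10^4 per well and grown 24 h at 37 °C, 5% CO2, then exposed at the respective IC50 concentration for 24 h and 48 h, alongside untreated and cisplatin controls. Staining used either AO/EB solution (100 μg per mL each) or Hoechst 33258 solution (100 μg per mL). Cells were examined and counted by fluorescence microscopy within 20 min.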
# A549 cells [2] = experiment: Intracellular ROS generation; type: cell-based, human; conditions: IC50 concentrations, DCFH-DA, 0-24 h
# Outline: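 Cells were seeded at 3.0 × 10^4 cells per mL in 24-well plates for 24 h, then dosed at 24 h IC50 concentrations with added 100 μM H2O2 solution. After 10 μM DCFH-DA solution was added, plates were held 10 min in the dark. DCF fluorescence (ex 488/em 510 nm) was read at 0, 2, 4, 6, 8, 12 and 24 h and expressed as fold change versus untreated control. Triplicates, mean ± SD.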
# A549 cells [3] = experiment: MTT cytotoxicity assay against the A549 lung cancer cell line; type: cell-based, human; conditions: for cytotoxic activity compared with cisplatin: MTT
# Outline: as §1
# [4] = NIH3T3, 24 h, read-out: IC50 at 24 h
# [5] = NIH3T3, 48 h, read-out: IC50 at 48 h
SMILES,IC50 (NIH-3T3 cells; [4]) [µM],IC50 (NIH-3T3 cells; [5]) [µM],apoptosis induction (AO/EB and Hoechst staining) (A549 cells [1]),DCF fluorescent intensity compared with the untreated control group (A549 cells [2]),cytotoxic activity compared with cisplatin (A549 cells [3]),reduction in cell viability (A549 cells [3]; at 24 and 48 h),cytotoxic effect on non-cancerous NIH-3T3 cells (in words) (NIH-3T3 cells),fold higher activity at 48 h than at 24 h (A549 cells [3]; IC50 at 48 h vs 24 h) [fold]
"Cc1cc(C)c(C2CN(C)C3(C(=O)Nc4ccccc43)C2C(=O)c2ccccc2)c(C)c1 (stereo not drawn) [4a, 3′-Benzoyl-4′-mesityl-1′-methylspiro[indoline-3,2′-pyrrolidin]-2-one]",> 100,25.4 ± 3.74,apoptosis-inducing capabilities,Not much difference,,,,
"Cc1cc(C)c(C2CN(C)C3(C(=O)Nc4ccccc43)C2C(=O)c2ccc(F)cc2)c(C)c1 (stereo not drawn) [4b, 3′-(4-Fluorobenzoyl)-4′-mesityl-1′-methylspiro[indoline-3,2′-pyrrolidin]-2-one]",> 100,32.8 ± 5.95,,Not much difference,,,,
"Cc1cc(C)c(C2CN(C)C3(C(=O)Nc4ccccc43)C2C(=O)c2ccc(Cl)cc2)c(C)c1 (stereo not drawn) [4c, 3′-(4-Chlorobenzoyl)-4′-mesityl-1′-methylspiro[indoline-3,2′-pyrrolidin]-2-one]",> 100,> 100,,,better activity than cisplatin,,,
"Cc1cc(C)c(C2CN(C)C3(C(=O)Nc4ccccc43)C2C(=O)c2ccc(Br)cc2)c(C)c1 (stereo not drawn) [4d, 3′-(4-Bromobenzoyl)-4′-mesityl-1′-methylspiro[indoline-3,2′-pyrrolidin]-2-one]",> 100,> 100,,,better activity than cisplatin,,,
"Cc1ccc(C(=O)C2C(c3c(C)cc(C)cc3C)CN(C)C23C(=O)Nc2ccccc23)cc1 (stereo not drawn) [4e, 4′-Mesityl-1′-methyl-3′-(4-methylbenzoyl)spiro[indoline-3,2′-pyrrolidin]-2-one]",> 100,> 100,,Not much difference,better activity than cisplatin,,,
"Cc1cc(C)c(C2CN(C)C3(C(=O)Nc4ccccc43)C2C(=O)c2cccc(Cl)c2)c(C)c1 (stereo not drawn) [4f, 3′-(3-Chlorobenzoyl)-4′-mesityl-1′-methylspiro[indoline-3,2′-pyrrolidin]-2-one]",> 100,> 100,,,,No substantial reduction in cell viability,,
"Cc1cccc(C(=O)C2C(c3c(C)cc(C)cc3C)CN(C)C23C(=O)Nc2ccccc23)c1 (stereo not drawn) [4g, 4′-Mesityl-1′-methyl-3′-(3-methylbenzoyl)spiro[indoline-3,2′-pyrrolidin]-2-one]",> 100,75.3 ± 0.94,,Not much difference,,,,
"Cc1cc(C)c(C2C3CCCN3C3(C(=O)Nc4ccccc43)C2C(=O)c2ccccc2)c(C)c1 (stereo not drawn) [5a, 2′-Benzoyl-1′-mesityl-1′,2′,5′,6′,7′,7a′-hexahydrospiro[indoline-3,3′-pyrrolizin]-2-one]",> 100,72 ± 4.45,,,better activity than cisplatin,,,
"Cc1cc(C)c(C2C3CCCN3C3(C(=O)Nc4ccccc43)C2C(=O)c2ccc(F)cc2)c(C)c1 (stereo not drawn) [5b, 2′-(4-Fluorobenzoyl)-1′-mesityl-1′,2′,5′,6′,7′,7a′-hexahydrospiro[indoline-3,3′-pyrrolizin]-2-one]",> 100,69.9 ± 1.3,,,better activity than cisplatin,,,
"Cc1cc(C)c(C2C3CCCN3C3(C(=O)Nc4ccccc43)C2C(=O)c2ccc(Cl)cc2)c(C)c1 (stereo not drawn) [5c, 2′-(4-Chlorobenzoyl)-1′-mesityl-1′,2′,5′,6′,7′,7a′-hexahydrospiro[indoline-3,3′-pyrrolizin]-2-one]",> 100,72.1 ± 0.95,,Not much difference,better activity than cisplatin,,,
"Cc1cc(C)c(C2C3CCCN3C3(C(=O)Nc4ccccc43)C2C(=O)c2ccc(Br)cc2)c(C)c1 (stereo not drawn) [5d, 2′-(4-Bromobenzoyl)-1′-mesityl-1′,2′,5′,6′,7′,7a′-hexahydrospiro[indoline-3,3′-pyrrolizin]-2-one]",> 100,42.9 ± 1.51,,,better activity than cisplatin,,,
"Cc1ccc(C(=O)C2C(c3c(C)cc(C)cc3C)C3CCCN3C23C(=O)Nc2ccccc23)cc1 (stereo not drawn) [5e, 1′-Mesityl-2′-(4-methylbenzoyl)-1′,2′,5′,6′,7′,7a′-hexahydrospiro[indoline-3,3′-pyrrolizin]-2-one]",> 100,> 100,higher number of early and late apoptotic cells; also recorded: apoptosis-inducing capabilities,Not much difference,,,non-cytotoxic; also recorded: no cytotoxic effects,
"Cc1cc(C)c(C2C3CCCN3C3(C(=O)Nc4ccccc43)C2C(=O)c2cccc(Cl)c2)c(C)c1 (stereo not drawn) [5f, 2′-(3-Chlorobenzoyl)-1′-mesityl-1′,2′,5′,6′,7′,7a′-hexahydrospiro[indoline-3,3′-pyrrolizin]-2-one]",> 100,> 100,higher number of early and late apoptotic cells; also recorded: apoptosis-inducing capabilities; also recorded: induces apoptosis,Not much difference,,,non-cytotoxic; also recorded: no cytotoxic effects,~13
"Cc1cccc(C(=O)C2C(c3c(C)cc(C)cc3C)C3CCCN3C23C(=O)Nc2ccccc23)c1 (stereo not drawn) [5g, 1′-Mesityl-2′-(3-methylbenzoyl)-1′,2′,5′,6′,7′,7a′-hexahydrospiro[indoline-3,3′-pyrrolizin]-2-one]",> 100,> 100,,,better activity than cisplatin,,,
"N.N.[Cl][Pt][Cl] [Cisplatin, cisplatin, reference compound]",,,distinct changes as an indication of apoptosis and cell death,,,,,
